Data set [1] concerns A549. Nature of the data set: Antiproliferative activity against human A549 cells assessed as cell growth inhibition measured after 72 hrs by MTT assay. The conditions noted are these: A549, 72 h. Type of data set: functional, cell-based. Summed up: (§1)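 Cells seeded at 2.5 × 10^4 cells/well, allowed 24 h before dosing, then exposed to increasing concentrations (0.5% DMSO final) for 72 h at 37 °C, 5% CO2. MTT added at 1 mg/mL final in complete media for 2 h, formazan dissolved in DMSO, absorbance read at 570 nm. 6–8 repeats per treatment; IC50 from concentration–response fit.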
For orientation: Formazan colour is commonly taken as a measure of viable cells.

In data set [2] the test system is MDA-MB-231. Nature of the data set: Antiproliferative activity against human MDA-MB-231 cells assessed as cell growth inhibition measured after 72 hrs by MTT assay. It counts as functional, cell-based. Conditions: MDA-MB-231, 72 h. An outline of the steps: as §1
Data set [3] relates to MDA-MB-231. Nature of the data set: Antitumor activity in human MDA-MB-231 cells cultured as 3D spheroids assessed as fold decrease in spheroid volume at 1.15 uM measured up to 15 days by inverted microscopic analysis. The conditions noted are these: time <= 15 day. It counts as functional. Summed up:
(§2)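 Spheroids formed from 2000 cells/well in ultra-low attachment U-bottom wells over 3 days, then given a single dose on day 3. Half the media was replenished every 3 days. Transmitted-light images were taken through day 15, and spheroid volume was computed from images and expressed as fold-difference. Mean ± SD, n = 8; unpaired t-test.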

Data set [4] is described as follows: Metabolic stability in human liver microsomes assessed as compound remaining preincubated for 10 mins followed by NADPH addition measured after 60 mins by HPLC analysis. Conditions: read-out: Stability. Type of data set: ADME, Microsome. In general terms: Liver microsomes are vesicles of endoplasmic reticulum, rich in cytochrome P450 enzymes.
In data set [5] the test system is MDA-MB-231. Nature of the data set: Antitumor activity against human MDA-MB-231 cells tumor spheroids assessed as decrease in live cells by measuring green fluorescence intensity at 1.15 to 2.30 uM measured at 15 days by calcein AM staining based fluorescence microscopic analysis. Type of data set: functional, cell-based. Conditions: dose 1.15-2.3 µM, time 15.0 day. Summed up:
(§3)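 Live/dead staining of 3D spheroids at day 15 after single-dose treatment: media replaced by kit reagent with calcein AM (live, green) and EthD-III (dead, red), 30 min in dark at room temperature, imaged at 4X by fluorescence microscopy. Mean ± SD, n = 4; unpaired Student's t-test.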

The target of data set [6] is T1, 26S proteasome non-ATPase regulatory subunit 10 (Homo sapiens) (UniProt O75832).
T1 sequence (whole entry): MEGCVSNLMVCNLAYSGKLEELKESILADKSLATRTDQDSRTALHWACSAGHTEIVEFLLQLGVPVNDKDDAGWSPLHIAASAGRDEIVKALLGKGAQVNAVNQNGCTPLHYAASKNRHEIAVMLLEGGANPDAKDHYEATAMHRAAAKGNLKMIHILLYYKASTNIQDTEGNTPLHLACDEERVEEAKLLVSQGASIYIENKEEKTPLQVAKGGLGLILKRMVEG
Nature of the data set: Binding affinity to gankyrin (unknown origin) expressed in Escherichia coli BL21 (DE3) expression system assessed as formation of white precipitation of the compound at 1.5 uM.

Data set [7] deals with T1, 26S proteasome non-ATPase regulatory subunit 10 (Homo sapiens). As to the kind of experiment: Binding affinity to gankyrin (unknown origin) expressed in Escherichia coli BL21 (DE3) expression system assessed as decrease in thermal denaturation at 1.5 uM measured at 5 to 90 degreeC by circular dichroism spectropolarimeter analysis. An outline of the steps: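 Recombinant His-tagged gankyrin expressed in E. coli BL21(DE3) Codon+RIL (IPTG 1 mM, 25 °C, ~5 h) and purified by Ni2+-IMAC. Thermal denaturation followed by CD at 217 nm over 5–90 °C with compound at 1.5 μM.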
A general note: Circular dichroism is widely used to follow secondary structure.

Data set [8] can be described thus: Cytotoxicity against HEK293 cells assessed as cell growth inhibition measured after 72 hrs by MTT assay. It counts as toxicity, cell-based. The conditions noted are these: human. An outline of the steps: as §1
The nature of data set [9]: Antiproliferative activity against human HuH-6 cells assessed as cell growth inhibition measured after 72 hrs by MTT assay. Type of data set: functional, cell-based. The conditions noted are these: HuH-6, 72 h. Summed up: as §1
The target in data set [10] is T1, 26S proteasome non-ATPase regulatory subunit 10 (Homo sapiens). As to the kind of experiment: Binding affinity to gankyrin (unknown origin) assessed as change in melting temperature at 300 uM by SYPRO orange staining based thermal shift assay.
Data set [11] has as its system MDA-MB-231. As to the kind of experiment: Inhibition of gankyrin-proteasome protein-protein interaction in human MDA-MB-231 cells assessed as increase in Rb level at 0.30 to 2.50 uM measured after 48 hrs by Western blotting analysis. It counts as cell-based. The conditions noted are these: dose 0.3-2.5 µM. Summed up: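 Cells in 10 cm dishes treated with varying concentrations (0.5% DMSO final) or DMSO only for 48 h. Lysed in RIPA with protease/phosphatase inhibitors on ice for 60 min. 15 μg protein resolved under reducing conditions, transferred to PVDF, and probed for p53, phospho-p53 S6/S15, Rb, gankyrin and cyclophilin. Detection by HRP-secondary ECL.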

Data set [12] concerns MDA-MB-231. As to the kind of experiment: Inhibition of colony formation in human MDA-MB-231 cells at 1.15 uM incubated for 48 hrs followed by replacement of fresh media every alternative day measured after 7 days by crystal violet staining based clonogenic assay relative to control; values are per cent of control. The conditions noted are these: MDA-MB-231, 216 h.
Data set [13] has as its system MDA-MB-231. As to the kind of experiment: Antitumor activity against human MDA-MB-231 cells tumor spheroids assessed as increase in dead cells by measuring red fluorescence intensity at 1.15 to 2.30 uM measured at 15 days by EthD-III staining based fluorescence microscopic analysis. It counts as functional, cell-based. The conditions noted are these: dose 1.15-2.3 µM, time 15.0 day. Summed up: as §3

In data set [14] the test system is MDA-MB-231. As to the kind of experiment: Antitumor activity in human MDA-MB-231 cells cultured as 3D spheroids assessed as fold decrease in spheroid volume at 2.30 uM measured up to 15 days by inverted microscopic analysis. Type of data set: functional. The conditions noted are these: dose 2.3 µM; time <= 15 day. An outline of the steps:
as §2

Data set [15] addresses T2, 26S proteasome non-ATPase regulatory subunit 10 (Homo sapiens, UniProt O75832).
T2 sequence (O75832 whole entry): T1 sequence (whole entry)
As to the kind of experiment: Binding affinity to gankyrin (unknown origin) expressed in Escherichia coli BL21 (DE3) expression system assessed as dissociation constant at 1:1 protein to compound concentration by isothermal titration calorimetry.

For data set [16], the system named is A549. Nature of the data set: Antiproliferative activity against human A549 cells assessed as cell growth inhibition measured at 100 uM after 72 hrs by MTT assay. It counts as functional. Set-up: scale not given: the % may be the effect or the level left. An outline of the steps: as §1

The text below walks through data of ChEMBL document CHEMBL5120910, “Small-Molecule Gankyrin Inhibition as a Therapeutic Strategy for Breast and Lung Cancer” (J Med Chem, 2022).

Activity calls are given as the source filed them. No cut-off for these calls is given here. Bounds are passed on as bounds.

A word on the IC50: it is the concentration needed to halve the response being measured. What is called Kd is the free concentration of one partner at which half of the binding sites on the other are occupied at equilibrium, for simple one-to-one binding.

Consider `COC(=O)c1ccc(-n2cc(CCCNc3ccc(C)cc3)nn2)cc1`, for which the results for the IC50 in the data set with A549 [1] and with MDA-MB-231 [2] were above 100 µM and 33 µM, respectively.

Turning to `COC(=O)c1ccc(-n2cc(CCCC(=O)Oc3ccc(C)cc3)nn2)cc1`, the IC50 in the data set on A549 [1] is above 100 µM; in the data set with MDA-MB-231 [2], 55.1 µM.

Regarding `COC(=O)c1ccc(-n2cc(CCCOS(=O)(=O)c3ccc(-c4ccccc4)cc3)nn2)cc1`, the IC50 with A549 [1] was 57.3 µM; in the data set with MDA-MB-231 [2], above 100 µM.

For the compound `Cc1ccc(NC(=O)CCCn2cc(-c3ccc(C(F)(F)F)cc3)nn2)cc1`, the entries for the “fold change (FC)” value in the data set on MDA-MB-231 [3] and in the data set with MDA-MB-231 [14] were 2.6 and 3.1, respectively. Further, the IC50 with A549 [1] is 25 µM; in data set [9] it was 3.1 µM; with MDA-MB-231 [2] it was 2.3 µM. For the same compound, the remaining at 1 h in [4] came out at 84%. Besides, the outcome (in the data set on MDA-MB-231 [5]; in [6]; in data set [7]; in data set [10]; in the data set on MDA-MB-231 [11]; in the data set on MDA-MB-231 [13]) was Active. The IC50 at 72 h in data set [8] is above 100 µM. The growth, % of control at 1.15 µM with MDA-MB-231 [12] was 75.3%.

As to `COC(=O)c1ccc(-c2cn(CCCC(=S)Nc3ccc(C)cc3)nn2)cc1`, the IC50 in the data set with A549 [1] was 50 µM; with MDA-MB-231 [2], above 100 µM.

With `COC(=O)c1ccc(-n2cc(CCCC(=O)Nc3ccc(C)cc3)nn2)cc1`, the IC50 in the data set on A549 [1] came to 75.7 µM; with MDA-MB-231 [2] it was 9.7 µM.

Take `COC(=O)c1ccc(-n2cc(CCCOC(=O)c3ccc(C)cc3)nn2)cc1`: the IC50 with A549 [1] and in the data set with MDA-MB-231 [2] was above 100 µM throughout.

Consider `COC(=O)c1ccc(-c2cn(CCCC(=S)Nc3ccc(-c4ccccc4)cc3)nn2)cc1`, for which the results for the IC50 in the data set with A549 [1] and with MDA-MB-231 [2] were 42.3 µM and above 100 µM, respectively.

On to `COC(=O)c1ccc(-n2cc(CCCOc3ccc(C)cc3)nn2)cc1`, for which the results for the IC50 with A549 [1] and with MDA-MB-231 [2] were above 100 µM and 14.2 µM, respectively.

As to `COC(=O)c1ccc(-n2nncc2CCCOS(=O)(=O)c2ccc(C)cc2)cc1`, the half-maximal inhibitory concentration (IC50) is above 100 µM in the data set with A549 [1] and 58.1 µM in the data set on MDA-MB-231 [2].

Consider `COC(=O)c1ccc(-n2cc(CCCOS(=O)(=O)c3ccc(C)cc3)nn2)cc1`, for which the 50% inhibitory concentration (IC50) in the data set with A549 [1] and in the data set on MDA-MB-231 [2] was above 100 µM in each case. Also, in data set [4], the remaining at 1 h was 50%. In addition, the Kd in [15] was 0.532 µM. For the same compound, the Activity with A549 [16] is 0%.

Take `COC(=O)c1ccc(-c2nnn(CCCOS(=O)(=O)c3ccc(C)cc3)n2)cc1`: the IC50 in the data set with A549 [1] and with MDA-MB-231 [2] was above 100 µM throughout.

For `COC(=O)c1ccc(-n2cc(CCCNC(=O)c3ccc(C)cc3)nn2)cc1`, the half-maximal inhibitory concentration (IC50) with A549 [1] and with MDA-MB-231 [2] was above 100 µM in each case.

Turning to `COC(=O)c1ccc(-n2cc(CCCNC(=O)Nc3ccc(C)cc3)nn2)cc1`, the IC50 in the data set with A549 [1] came out at 36.4 µM; in the data set with MDA-MB-231 [2], 11.6 µM.

With `COC(=O)c1ccc(-n2cc(CCCNC(=S)c3ccc(C)cc3)nn2)cc1`, the IC50 in the data set on A549 [1] was above 100 µM; in the data set on MDA-MB-231 [2], 82.4 µM.

As for `COC(=O)c1ccc(-n2cc(CCCNC(=S)Nc3ccc(C)cc3)nn2)cc1`, the results for the IC50 in the data set on A549 [1] and in the data set on MDA-MB-231 [2] were 46.5 µM and above 100 µM, respectively.

Take `COC(=O)c1ccc(-c2cn(CCCOS(=O)(=O)c3ccc(C)cc3)nn2)cc1`: the values for the IC50 with A549 [1] and in the data set with MDA-MB-231 [2] were above 100 µM and 39.1 µM, respectively.

Consider `COC(=O)c1ccc(-n2cc(CCCC(=S)Nc3ccc(C)cc3)nn2)cc1`, for which the IC50 with A549 [1] turned out to be 7.9 µM; in the data set on MDA-MB-231 [2] it was 8.1 µM.

Take `COC(=O)c1ccc(-n2cc(CCCn3nnc(-c4ccc(C)cc4)n3)nn2)cc1`: the IC50 with A549 [1] is above 100 µM; with MDA-MB-231 [2], 36.5 µM.

Regarding `COC(=O)c1ccc(-n2cc(CCCC(=O)NS(=O)(=O)c3ccc(C)cc3)nn2)cc1`, the IC50 in the data set with A549 [1] and in the data set on MDA-MB-231 [2] was above 100 µM each time.

With `COC(=O)c1ccc(-n2cc(CCCc3nnc(-c4ccc(C)cc4)[nH]3)nn2)cc1`, the values for the IC50 in the data set with A549 [1] and in the data set on MDA-MB-231 [2] were 79.5 µM and 79.1 µM, respectively.

Turning to `COC(=O)c1ccc(-c2cn(CCCC(=O)Nc3ccc(C)cc3)nn2)cc1`, the IC50 in the data set with A549 [1] was above 100 µM; in the data set with MDA-MB-231 [2] it was 2.7 µM.

Take `COC(=O)c1ccc(-c2nnc(CCCOS(=O)(=O)c3ccc(C)cc3)o2)cc1`: the IC50 with A549 [1] and with MDA-MB-231 [2] was above 100 µM each time.

As for `COC(=O)c1ccc(-n2cc(CCCc3nnc(-c4ccc(C)cc4)o3)nn2)cc1`, the IC50 in the data set with A549 [1] is 65.1 µM; in the data set on MDA-MB-231 [2] it was 21.5 µM.

Take `COC(=O)c1ccc(-c2nnc(CCCOS(=O)(=O)c3ccc(C)cc3)[nH]2)cc1`: the IC50 with A549 [1] and in the data set on MDA-MB-231 [2] was above 100 µM throughout.

With `Cc1ccc(S(=O)(=O)OCCCc2cn(-c3ccc(C(F)(F)F)cc3)nn2)cc1`, the IC50 in the data set with A549 [1] and in the data set on MDA-MB-231 [2] was above 100 µM in each case.
